The species entered for assay [1] is Rattus norvegicus. In words: Percent injected dose per gram spleen at 1 hr. It is filed as functional. The essentials:
(§1)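 Immature (25 day) female Sprague-Dawley rats (ca. 50 g) were dosed iv (jugular or tail vein) in ethanol plus 0.9% NaCl/rat serum (1:1). Doses were 2 μCi of [125I]iodonorhexestrol (≤15 pmol/dose), or 2 μCi each of [77Br]bromonorhexestrol (≤1.25 pmol/dose) and 16α-[125I]iodoestradiol (2 pmol/dose). Rats were killed at 1, 3 or 6 h; blood and tissues were weighed and γ-counted. Thyroid weight assumed 0.005 g/100 g body weight. Mean ± SD.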

Assay [2] is described as follows: Uterus/blood distribution ratio was measured in immature female rats at 1 hr. It is filed as functional. The essentials:
as §1

Assay [3] is filed under the species Rattus norvegicus. In words: Percent injected dose per gram liver at 1 hr. In kind it is functional. The procedure, abridged: as §1
Assay [4] can be described thus: Thyroid/blood distribution ratio was determined in immature female rats at 1 hr. It is filed as functional. The essentials:
as §1

Assay [5] is described as follows: Kidney/blood distribution ratio was determined in immature female rats at 1 hr. In kind it is functional. The procedure, abridged:
(§2)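 Immature (25-day, ca. 50 g) Sprague-Dawley female rats received an iv injection (jugular or tail vein) of HPLC-purified tracer in ethanol plus 0.9% NaCl/rat serum 1:1. Doses were 2 μCi [125I]iodo tracer (≤15 pmol), or 2 μCi [77Br]bromo tracer (≤1.25 pmol) with 2 μCi 16α-[125I]iodoestradiol. Animals were killed at 1 h; blood and tissues were weighed and γ-counted. Blocking: coinjected unlabeled estradiol, 9 μg (iodo) or 18 μg (bromo). Mean ± SD.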

The species entered for assay [6] is Rattus norvegicus. Put plainly: Percent injected dose per gram Uterus at 1 hr. It is filed as functional. The procedure, abridged:
as §2

The species entered for assay [7] is Rattus norvegicus. Put plainly: Percent injected dose per gram lung at 1 hr. It is filed as functional. The procedure, abridged: as §1
Assay [8] is filed under the species Rattus norvegicus. Put plainly: Percent injected dose per gram liver at 1 hr with unlabeled estradiol. In kind it is functional. The essentials: (§3)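 Same iv biodistribution in immature female rats, killed at 1 h, with unlabeled estradiol coinjected to block receptor uptake: 9 μg with [125I]iodonorhexestrol (3 rats), 18 μg with the [77Br]bromonorhexestrol/16α-[125I]iodoestradiol pair (5 rats). Tissue and blood radioactivity were counted as % injected dose/g and tissue-to-blood ratio.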

Assay [9] can be described thus: Esophagus/blood distribution ratio was determined in immature female rats at 1 hr with unlabeled estradiol. It is filed as functional. The procedure, abridged:
as §2

The species named for assay [10] is Rattus norvegicus. In words: Percent injected dose per gram Ovaries at 1 hr. In kind it is functional. The procedure, abridged: as §2
The species entered for assay [11] is Rattus norvegicus. Put plainly: Percent injected dose per gram esophagus at 1 hr. It is filed as functional. The essentials:
as §2

The species named for assay [12] is Rattus norvegicus. Put plainly: Percent injected dose per gram thyroid at 1 hr with unlabeled estradiol. In kind it is functional, Thyroid gland. The essentials: as §3
Assay [13] can be described thus: Esophagus/blood distribution ratio was determined in immature female rats at 1 hr. In kind it is functional. The procedure, abridged:
as §2

Assay [14] is described as follows: Muscle/blood distribution ratio was determined immature female rats at 1 hr with unlabeled estradiol. It is filed as functional. The procedure, abridged:
as §2

The nature of assay [15]: Lung/blood distribution ratio was determined in immature female rats at 1 hr with unlabeled estradiol. It is filed as functional. The procedure, abridged:
as §2

The species named for assay [16] is Rattus norvegicus. In words: Percent injected dose per gram spleen at 1 hr with unlabeled estradiol. It is filed as functional. The procedure, abridged: as §3
The species entered for assay [17] is Rattus norvegicus. Put plainly: Percent injected dose per gram blood at 1 hr with unlabeled estradiol. In kind it is functional. The procedure, abridged: as §2
The species entered for assay [18] is Rattus norvegicus. In words: Percent injected dose per gram kidney at 1 hr. It is filed as functional. The essentials: as §2
A short description of assay [19]: Spleen/blood distribution ratio was determined immature female rats at 1 hr. It is filed as functional. The procedure, abridged:
as §1

Assay [20] is described as follows: Thyroid/blood distribution ratio was determined in immature female rats at 1 hr with unlabeled estradiol. It is filed as functional. The procedure, abridged:
as §3

Assay [21] is described as follows: Ovary/blood distribution ratio was determined in immature female rats at 1 hr with unlabeled estradiol. It is filed as functional. The essentials:
as §2

Assay [22] can be described thus: Uterus/blood distribution of compound was measured in immature female rats at 1 hr with unlabeled estradiol. It is filed as functional. The procedure, abridged:
as §3

A short description of assay [23]: Lung/blood distribution ratio was determined in immature female rats at 1 hr. It is filed as functional. The procedure, abridged:
as §2

Assay [24] is filed under the species Rattus norvegicus. In words: Percent injected dose per gram blood at 1 hr. In kind it is functional. The essentials:
as §2

The nature of assay [25]: Liver/blood distribution ratio was determined in immature female rats at 1 hr. It is filed as functional. The essentials: as §2
Assay [26] can be described thus: Spleen/blood distribution ratio was determined in immature female rats at 1 hr with unlabeled estradiol. It is filed as functional.
Assay [27] can be described thus: Ovary/blood distribution ratio was determined in immature female rats at 1 hr. It is filed as functional. The essentials:
as §2

Assay [28] can be described thus: Kidney/blood distribution ratio was determined in immature female rats at 1 hr with unlabeled estradiol. In kind it is functional. The essentials: as §2
The species entered for assay [29] is Rattus norvegicus. In words: Percent injected dose per gram kidney at 1 hr with unlabeled estradiol. It is filed as functional. The procedure, abridged:
as §2

Assay [30] is filed under the species Rattus norvegicus. In words: Percent injected dose per gram esophagus at 1 hr with unlabeled estradiol. In kind it is functional. The essentials:
as §2

The species entered for assay [31] is Rattus norvegicus. Put plainly: Percent injected dose per gram Muscle at 1 hr with unlabeled estradiol. It is filed as functional. The essentials:
as §2

The species entered for assay [32] is Rattus norvegicus. Put plainly: Percent injected dose per gram Uterus at 1 hr with unlabeled estradiol. In kind it is functional. The procedure, abridged: as §2
Assay [33] can be described thus: Tissue/blood distribution ratio was measured in immature female rats at 1 hr. It is filed as functional. The procedure, abridged: as §1
Assay [34] is filed under the species Rattus norvegicus. In words: Percent injected dose per gram Ovaries at 1 hr with unlabeled estradiol. It is filed as functional. The procedure, abridged:
as §2

The species named for assay [35] is Rattus norvegicus. In words: Percent injected dose per gram thyroid at 1 hr. It is filed as functional, Thyroid gland. The essentials:
as §1

The species entered for assay [36] is Rattus norvegicus. Put plainly: Percent injected dose per gram Muscle at 1 hr. In kind it is functional. The essentials: as §2
A short description of assay [37]: Solvolytic stability of compound was measured relative to p-hydroxyphenethyl bromide. In kind it is functional, Rattus norvegicus.
The nature of assay [38]: Tissue/blood distribution ratio was measured in immature female rats at 1h, unlabeled estradiol (18 microg) coinjected. In kind it is functional. The essentials: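 Immature female rats given iv [77Br]bromonorhexestrol with 16α-[125I]iodoestradiol (2 μCi each) plus 18 μg unlabeled estradiol coinjected; killed at 1 h. Tissue and blood were weighed and counted, and tissue-to-blood radioactivity ratios were computed; 5 animals, mean ± SD.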

The nature of assay [39]: Liver/blood distribution ratio was determined in immature female rats at 1 hr with unlabeled estradiol. In kind it is functional. The essentials:
as §2

The species entered for assay [40] is Rattus norvegicus. In words: Percent injected dose per gram lung at 1 hr with unlabeled estradiol. It is filed as functional. The procedure, abridged:
as §3

Regarding `CC[C@H](c1ccc(O)cc1)[C@@H](CI)c1ccc(O)cc1`, the Injected dose in the assay listed under Rattus norvegicus [1] is reported as 1.2%; in the assay filed under Rattus norvegicus [3], 2%; in the assay filed under Rattus norvegicus [6], 15.7%; in the assay filed under Rattus norvegicus [7], 1.4%; in the assay filed under Rattus norvegicus [8], 2.5%; in the assay listed under Rattus norvegicus [10], 4.8%. Moreover, the Injected dose is 8.3% in the assay listed under Rattus norvegicus [11]; 474.5% in the assay filed under Rattus norvegicus [12]; 1.3% in the assay listed under Rattus norvegicus [16]; 1.5% in the assay filed under Rattus norvegicus [17]; 1.8% in the assay filed under Rattus norvegicus [18]; 1.3% in the assay filed under Rattus norvegicus [24]. Further, the Injected dose in the assay listed under Rattus norvegicus [29] is reported as 1.9%; in the assay filed under Rattus norvegicus [30], 5.4%; in the assay filed under Rattus norvegicus [31], 2.7%; in the assay filed under Rattus norvegicus [32], 4.9%; in the assay filed under Rattus norvegicus [34], 4.9%; in the assay listed under Rattus norvegicus [35], 619%. Moreover, the results for the Injected dose in the assay listed under Rattus norvegicus [36] and in the assay listed under Rattus norvegicus [40] were 1.6% and 1.8%, respectively. For the same compound, the Ratio in assay [2] came out at 11.3; in assay [4] it was 494.8; in assay [5], 1.4; in assay [9], 3.6; in assay [13], 6.3; in assay [14], 1.9. In addition, the Ratio worked out at 1.2 in assay [15]; 0.9 in assay [19]; 278.4 in assay [20]; 3.2 in [21]; 3.3 in assay [22]; 1.1 in assay [23]. The Ratio in assay [25] turned out to be 1; in [26] it was 0.9; in assay [27] it was 3.7; in assay [28], 1.2; in [33] it was 1; in assay [38], 1. Also, the Ratio in assay [39] is 1.6. Also, in assay [37], the 1/krel was determined as 0.71.
`C[C@]12CC[C@@H]3c4ccc(O)cc4CC[C@H]3[C@@H]1C[C@@H](CBr)C2O` (stereo partly specified) came in with a 1/krel in assay [37] of 451.

These data come from ChEMBL document CHEMBL1121966, “(2R*,3S*)-1-[125I]Iodo-2,3-bis(4-hydroxyphenyl)pentane ([125I]iodonorhexestrol) and (2R*,3S*)-1-[77Br]Bromo-2,3-bis(4-hydroxyphenyl)pentane ([77Br]bromonorhexestrol), two gamma-emitting estrogens that show receptor-mediated uptake by target tissues in vivo” (1982).
